The record followed here is ChEMBL document CHEMBL5244225, “Bioassay-Guided Isolation of Fungistatic Compounds from Mimosa caesalpiniifolia Leaves” (J Nat Prod, 2019).

The structures appear in SMILES notation. The source made the active and inactive calls. The rule behind the calls is not given here.

In test [1] the test system is Nakaseomyces glabratus. As to the kind of experiment: Antifungal activity against Candida glabrata ATCC 90030 assessed as inhibition of microbial growth incubated for 24 hrs by broth microdilution method. It is filed as functional, organism-based. As to conditions: for IC50: ATCC 90030, 24 h; for IC90: ATCC 90030, time 24 hrs. In a few lines: (§1)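 Broth microdilution following CLSI M27-A3 and supplement M27-S4. Pure compounds were tested at 100 down to 0.06 μg mL−1 in a 10-step series, diluted from DMSO (≤1% DMSO final). Fluconazole served as the fungistatic control. Plates were incubated at 37 °C for 24 h and growth was read spectrophotometrically at 530 nm. IC50 and IC90 were taken as 50% and 90% growth inhibition.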

Test [2] deals with Pichia kudriavzevii. The experiment in a line: Antifungal activity against Candida krusei ATCC 6258 assessed as inhibition of microbial growth incubated for 24 hrs by broth microdilution method. It is filed as functional, organism-based. As to conditions: for IC50: ATCC 6258, 24 h; for IC90: ATCC 6258, time 24 hrs. In a few lines: as §1
(In general: Broth dilution looks for growth in wells or tubes with falling amounts of substance.)

Test [3] relates to Pichia kudriavzevii. As to the kind of experiment: Antifungal activity against Candida krusei ATCC 6258 assessed as inhibition of microbial growth at 100 to 0.06 ug/ml incubated for 24 hrs by broth microdilution method. It is filed as functional, organism-based. As to conditions: dose 100-0.06 µg/ml.
The subject of test [4] is Pichia kudriavzevii. As to the kind of experiment: Synergistic antifungal activity against Candida krusei ATCC 6258 assessed as fractional inhibitory concentration index incubated for 24 hrs in the presence of 3-(beta-D-glucopyranosyloxy)sitosterol by checkerboard assay. It is filed as functional. The procedure, abridged: (§2)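 Checkerboard pairing of two compounds serially diluted in Mueller−Hinton broth, incubated for 24 h at 37 °C, with growth read spectrophotometrically at 530 nm. Each FIC is the compound's IC in combination divided by its IC alone, and ΣFIC is the sum of the FIC values. ΣFIC ≤0.5 was taken as synergy, 0.5–4 as no interaction and >4 as antagonism.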

For test [5], the system named is Nakaseomyces glabratus. The experiment in a line: Additive antifungal activity against Candida glabrata ATCC 90030 assessed as fractional inhibitory concentration index incubated for 24 hrs in the presence of 3-(beta-D-glucopyranosyloxy)sitosterol by checkerboard assay. It is filed as functional. In a few lines:
as §2

The subject of test [6] is Nakaseomyces glabratus. The experiment in a line: Selectivity index, ratio of IC50 for antifungal activity against Candida glabrata ATCC 90030 to IC50 for antifungal activity against Candida glabrata ATCC 90030 in the presence of 3-(beta-D-glucopyranosyloxy)sitosterol. It is filed as functional.
Test [7] concerns Pichia kudriavzevii. As to the kind of experiment: Antifungal activity against Candida krusei ATCC 6258 assessed as inhibition of microbial growth incubated for 24 hrs in the presence of 3-(beta-D-glucopyranosyloxy)sitosterol by broth microdilution method. It is filed as functional, organism-based. As to conditions: ATCC 6258, 24 h. The procedure, abridged: (§3)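 Checkerboard combination of two compounds, each serially diluted in Mueller−Hinton broth. Ranges were set so that, after adding inoculum, concentrations sat at the range averages. Plates were incubated for 24 h at 37 °C and growth was quantified at 530 nm, as in the single-agent microdilution test. The inhibitory concentration of each compound was determined in combination.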

Test [8] has as its system Nakaseomyces glabratus. The experiment in a line: Antifungal activity against Candida glabrata ATCC 90030 assessed as inhibition of microbial growth incubated for 24 hrs in the presence of 3-(beta-D-glucopyranosyloxy)sitosterol by broth microdilution method. It is filed as functional, organism-based. As to conditions: ATCC 90030, 24 h. The procedure, abridged: as §3

In the case of `C[C@@]12Oc3cc4oc(-c5ccc(O)cc5)cc(=O)c4c(O)c3[C@@H](C[C@H](O)[C@H]1O)O2`, the IC50 (usually the concentration needed to halve the response being measured) in test [1] was found to be 7.8 µg/mL; in test [2], 62.5 µg/mL. Further, the IC90 (in general, the concentration needed for an effect of 90%) turned out to be 500 µg/mL in test [1] and 250 µg/mL in test [2].

For `C[C@@H]1O[C@@H](O[C@H]2C(=O)[C@@H](O)[C@H](C)O[C@@H]2c2c(O)cc(O)c3c(=O)cc(-c4ccc(O)c(O)c4)oc23)[C@H](O)[C@H](O)[C@H]1O`, the IC50 in test [1] amounted to 60 µg/mL; in test [2], 100 µg/mL.

In the case of `C[C@@H]1O[C@@H](O[C@H]2C(=O)[C@@H](O)[C@H](C)O[C@@H]2c2c(O)cc3oc(-c4ccc(O)c(O)c4)cc(=O)c3c2O)[C@H](O)[C@H](O)[C@H]1O`, the outcome in test [3] was inactive. For the same compound, the IC50 in test [1] came to 100 µg/mL.

As to `O=c1c(O)c(-c2ccc(O)c(O)c2)oc2cc(O)cc(O)c12` [QUERCETIN], the IC50 is 60 µg/mL in test [1] and 100 µg/mL in test [2].

As for `O=C(O)c1cc(O)c(O)c(O)c1` [GALLIC ACID], in test [3], the outcome was inactive. In test [1], the IC50 amounted to 60 µg/mL.

Regarding `O=c1cc(-c2ccc(O)c(O)c2)oc2cc(O)cc(O)c12` [LUTEOLIN], in test [3], the outcome was inactive. Moreover, the IC50 in test [1] stood at 15 µg/mL.

Regarding `O=C(O)/C=C/c1c(O)cc2oc(-c3ccc(O)cc3)cc(=O)c2c1O`, the results for the IC50 in test [1] and in test [2] were 3.9 µg/mL and 15 µg/mL, respectively.

For the compound `OC(Cn1cncn1)(Cn1cncn1)c1ccc(F)cc1F` [FLUCONAZOLE], the half-inhibitory concentration (IC50) in test [1] turned out to be 4 µg/mL; in test [2], 16 µg/mL.

On to `C[C@H]1O[C@@H](c2c(O)cc(O)c3c(=O)cc(-c4ccc(O)cc4)oc23)C[C@@H](O)[C@@H]1O`, for which, in test [1], the concentration for half-maximal inhibition (IC50) was 3.9 µg/mL and the IC90 worked out at 500 µg/mL. In test [2], the IC50 was 7.8 µg/mL and the IC90 is 250 µg/mL.

For `C[C@H]1O[C@@H](c2c(O)cc3oc(-c4ccc(O)cc4)cc(=O)c3c2O)C[C@H](O)[C@H]1O`, the 50% inhibitory concentration (IC50) in test [1] came out at 1000 µg/mL. For the same compound, in test [2], the IC50 amounted to 250 µg/mL and the IC90 was determined as 1000 µg/mL.

For `CCOC(=O)c1cc(O)c(O)c(O)c1` [ETHYLGALLATE], the “fractional inhibitory concentration index (FICI)” value in test [4] is 0.1; in test [5], 0.5. In addition, the “Ratio IC50” value in test [6] was determined as 100. Also, the IC50 is 1 µg/mL in test [7], 2.5 µg/mL in test [8], 15 µg/mL in test [1] and 15 µg/mL in test [2].

For `O=C(O)/C=C/c1c(O)cc(O)c2c(=O)cc(-c3ccc(O)cc3)oc12`, in test [1], the IC50 is 3.9 µg/mL and the IC90 worked out at 250 µg/mL. Moreover, in test [2], the IC50 is 125 µg/mL and the IC90 was 250 µg/mL.
